Measured values taken from ChEMBL document CHEMBL1933037, “Fatty acyl-gramicidin S derivatives with both high antibiotic activity and low hemolytic activity” (Bioorg Med Chem Lett, 2012).
Values after ≈ are worked out from the molar mass of the structure shown. Peptide text beside a SMILES is read from it.

Experiments:
Bacillus subtilis = assay: Antibacterial activity against Bacillus subtilis NBRC 3513 after overnight incubation by microplate dilution method; type: functional
Summary of the method: (§1)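 MIC read by microplate broth dilution with an inoculum of 10^6 organisms per ml of medium. Each peptide was tested 7–10 times.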

Priestia megaterium = assay: Antibacterial activity against Bacillus megaterium ATCC 19213 after overnight incubation by microplate dilution method; type: functional; summary of the method: as §1
[1] = test system: Staphylococcus epidermidis; assay: Antibacterial activity against Staphylococcus epidermidis NBRC 12933 after overnight incubation by microplate dilution method; type: functional; summary of the method: as §1
Pseudomonas aeruginosa = assay: Antibacterial activity against Pseudomonas aeruginosa NBRC 3080 after overnight incubation by microplate dilution method; type: functional; summary of the method: as §1
[2] = Hemolytic activity against sheep RBC at 20 to 100 uM after 30 mins by spectrophotometry; type: ADME, cell-based, Ovis aries; details: erythrocyte, 0.5 h
Summary of the method: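 Sheep erythrocytes were exposed to a range of peptide concentrations to build hemolysis (%) dose–response curves. The experiment was run three times per peptide.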

Escherichia coli = assay: Antibacterial activity against Escherichia coli NBRC 12734 after overnight incubation by microplate dilution method; type: functional; summary of the method: as §1
Staphylococcus aureus = assay: Antibacterial activity against Staphylococcus aureus NBRC 12732 after overnight incubation by microplate dilution method; type: functional; summary of the method: as §1

MIC (Bacillus subtilis)	MIC (Priestia megaterium)	MIC [1]	MIC (Pseudomonas aeruginosa)	MIC (Escherichia coli)	MIC (Staphylococcus aureus)	SMILES	Activity [2]
6.25 µg/mL (≈ 5.4 µM)	6.25 µg/mL (≈ 5.4 µM)	6.25 µg/mL (≈ 5.4 µM)	50 µg/mL (≈ 43.2 µM)	25 µg/mL (≈ 21.6 µM)	12.5 µg/mL (≈ 10.8 µM)	CC(C)C[C@@H]1NC(=O)[C@H](CCCN)NC(=O)[C@H](C(C)C)NC(=O)[C@@H]2C[C@H](N)CN2C(=O)[C@@H](Cc2ccccc2)NC(=O)[C@H](CC(C)C)NC(=O)[C@H](CCCN)NC(=O)[C@H](C(C)C)NC(=O)[C@@H]2CCCN2C(=O)[C@@H](Cc2ccccc2)NC1=O	Toxic
6.25 µg/mL (≈ 5.4 µM)	6.25 µg/mL (≈ 5.4 µM)	6.25 µg/mL (≈ 5.4 µM)	50 µg/mL (≈ 43.2 µM)	25 µg/mL (≈ 21.6 µM)	12.5 µg/mL (≈ 10.8 µM)	CC(C)C[C@@H]1NC(=O)[C@H](CCCN)NC(=O)[C@H](C(C)C)NC(=O)[C@@H]2C[C@@H](N)CN2C(=O)[C@@H](Cc2ccccc2)NC(=O)[C@H](CC(C)C)NC(=O)[C@H](CCCN)NC(=O)[C@H](C(C)C)NC(=O)[C@@H]2CCCN2C(=O)[C@@H](Cc2ccccc2)NC1=O	Toxic
12.5 µg/mL (≈ 9.75 µM)	6.25 µg/mL (≈ 4.87 µM)	6.25 µg/mL (≈ 4.87 µM)	50 µg/mL (≈ 39 µM)	50 µg/mL (≈ 39 µM)	6.25 µg/mL (≈ 4.87 µM)	CCCCCCCC(=O)N[C@H]1C[C@H]2C(=O)N[C@@H](C(C)C)C(=O)N[C@@H](CCCN)C(=O)N[C@@H](CC(C)C)C(=O)N[C@H](Cc3ccccc3)C(=O)N3CCC[C@H]3C(=O)N[C@@H](C(C)C)C(=O)N[C@@H](CCCN)C(=O)N[C@@H](CC(C)C)C(=O)N[C@H](Cc3ccccc3)C(=O)N2C1	Toxic
3.13 µg/mL (≈ 2.74 µM)	3.13 µg/mL (≈ 2.74 µM)	3.13 µg/mL (≈ 2.74 µM)	25 µg/mL (≈ 21.9 µM)	25 µg/mL (≈ 21.9 µM)	3.13 µg/mL (≈ 2.74 µM)	CC(C)C[C@@H]1NC(=O)[C@H](CCCN)NC(=O)[C@H](C(C)C)NC(=O)[C@@H]2CCCN2C(=O)[C@@H](Cc2ccccc2)NC(=O)[C@H](CC(C)C)NC(=O)[C@H](CCCN)NC(=O)[C@H](C(C)C)NC(=O)[C@@H]2CCCN2C(=O)[C@@H](Cc2ccccc2)NC1=O [GRAMICIDIN S] (HELM PEPTIDE1{L.[dF].P.V.[Orn].L.[dF].P.V.[Orn]}$PEPTIDE1,PEPTIDE1,1:R1-10:R2$$$V2.0)	–
